From PubChem BioAssay
Shown are actives, neighbours in structure and some others; about 3.8% of the full set was active somewhere.
TMEM16A act: activators or potentiators of mouse TMEM16A chloride channel | Q8BHY3 | HEK293 TMEM16A/YFP-H148Q/I152L, iodide quench fluorescence; stronger effect = lower value | B-score at 10 µM | hit rate 0.3% among 340,000 | AID 623877;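 active = fluorescence-ratio B-score plate-corrected deviation score at least 3 library SD below zero, with starting fluorescence score within 5 deviations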;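 also: channel opened by trigger with iodide after compound preincubation; score built on the fluorescence ratio of max minus min over baseline; more negative score means more quench and so TMEM16A activation or potentiation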
Target sequence (Q8BHY3 whole entry, looked up): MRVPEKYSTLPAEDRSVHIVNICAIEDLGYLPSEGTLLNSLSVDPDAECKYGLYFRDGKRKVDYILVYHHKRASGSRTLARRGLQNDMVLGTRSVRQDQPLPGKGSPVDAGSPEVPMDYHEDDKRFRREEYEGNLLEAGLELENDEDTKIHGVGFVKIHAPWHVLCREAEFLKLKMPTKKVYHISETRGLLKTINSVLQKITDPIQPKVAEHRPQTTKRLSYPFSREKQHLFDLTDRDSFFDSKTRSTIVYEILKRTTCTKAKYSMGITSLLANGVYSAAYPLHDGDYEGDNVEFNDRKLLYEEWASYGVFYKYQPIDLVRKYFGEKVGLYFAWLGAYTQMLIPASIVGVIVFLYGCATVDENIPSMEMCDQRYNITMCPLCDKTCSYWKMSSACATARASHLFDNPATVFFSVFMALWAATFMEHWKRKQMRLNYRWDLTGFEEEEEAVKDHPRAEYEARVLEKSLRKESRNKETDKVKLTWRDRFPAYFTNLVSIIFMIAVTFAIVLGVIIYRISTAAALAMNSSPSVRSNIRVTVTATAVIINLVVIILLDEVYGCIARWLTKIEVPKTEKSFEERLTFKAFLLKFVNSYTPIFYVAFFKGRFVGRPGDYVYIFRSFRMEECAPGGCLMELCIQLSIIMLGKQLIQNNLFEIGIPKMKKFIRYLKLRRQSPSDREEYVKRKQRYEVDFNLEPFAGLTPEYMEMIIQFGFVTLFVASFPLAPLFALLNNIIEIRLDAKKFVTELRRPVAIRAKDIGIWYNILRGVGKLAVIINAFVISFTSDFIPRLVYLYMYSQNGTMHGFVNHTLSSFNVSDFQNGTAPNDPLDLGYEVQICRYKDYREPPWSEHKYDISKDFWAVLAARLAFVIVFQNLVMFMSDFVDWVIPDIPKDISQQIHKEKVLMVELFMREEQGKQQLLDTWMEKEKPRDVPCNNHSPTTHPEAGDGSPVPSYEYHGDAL
CSC inhib: blocks cancer stem cells; cancer stem cell-like cells viability, luminescence; inhibition, % at 7.5 µM; hit rate 1.1% among 300,000; AID 2717; in the data active = inhibition above about 75%; tested in HMLE shEcad cells
ANO1 block: mouse TMEM16A channel inhibition, primary screen; Q8BHY3; HEK293 TMEM16A/YFP iodide influx fluorescence, ionomycin; normalized B-score (activity score, 25-100; higher = stronger inhibition) at 10 µM; hit rate 1.2% among 310,000;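 active = ratio plate-corrected score three or more library SD toward inhibition, starting fluorescence score within five deviations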;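 also: score derived from kinetic fluorescence span divided by baseline fluorescence per well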
Beta apoptosis: beta cell apoptosis inhibition. INS-1E cytokine-induced death, ATP luminescence, 48 h; percent of positive-control rescue, neutral wells zero. protection from apoptosis, % (concentration not given with the values). hit rate 0.8% among 300,000;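 active = Every replicate reaches about 75%, or at least half do and their mean reaches it too, limit read from the data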;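 also: 0% = cytokine-treated negative control wells and 100% = positive control rescue; higher means more ATP so stronger rescue from cytokine killing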
MC4R barr agon: human MC4R agonism via beta-arrestin; P32245; U2OS MC4R beta-arrestin complementation, luminescence; percent of melanotan II response, DMSO zero; activation, % at 8.9 µM; hit rate 0.98% among 360,000;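 active = activation above a per-plate cutoff, the mean activation of sample wells on that plate plus 3 SD, cut at about 8% in these data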
MC4R antag cAMP: human MC4R antagonism in cAMP assay. P32245. inhibition, % at 6.5 µM. MC4R-expressing cells, MTII-stimulated cAMP, LANCE TR-FRET. AID 540295. hit rate 0.48% among 360,000;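 active = inhibition above its plate's cutoff, the mean of tested wells on that plate plus 3 SD, cut at about 29% in these data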;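 also: 0% = Melanotan II alone and 100% = Melanotan II plus saturating MCL0020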
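Assay system: U2OS-MC4R stable cell line; Also added: Melanotan II; Technique: Eu-cAMP/anti-cAMP TR-FRET, emission 671 nm; Times: 30-min compound, 1-h challenge, 1-h detection, room temperature.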
TMEM16A reconf: re-confirmation of mouse TMEM16A chloride channel inhibitors | inhibition, % at 10 µM | shares compounds with ANO1 block | HEK293 TMEM16A/YFP-H148Q, iodide quench fluorescence; ionomycin added to raise cell calcium | hit rate 39% among 2,300;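 active = mean duplicate percent inhibition, scaled so buffer wells are 0 and the reference blocker 100, over three buffer SD above buffer mean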
TMEM16A Ca cntr: calcium mobilization counter-screen hit for TMEM16A inhibitor series; shares compounds with ANO1 block; calcium response (% of ionomycin), % at 10 µM; TMEM16A/YFP HEK293, Fluo4 calcium mobilization; AID 652231; hit rate 2% among 2,300;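 active = duplicate-averaged calcium signal over 20% of the ionomycin maximum, relative to buffer baseline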;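 also: each well's signal is peak minus trough fluorescence divided by its pre-addition baseline; 0% = buffer wells and 100% = ionomycin wells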
Parental YFP cnt: acts in parental YFP-HEK293 cells lacking TMEM16A, counter-screen; iodide YFP quench, ionomycin; YFP ratio F(max-min)/F0 at 10 µM; 2,300 tested, under 10 active; AID 652233; shares compounds with ANO1 block;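 active = yellow fluorescent protein signal ratio exceeding the buffer control mean by over 5 SD of those controls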;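 also: ratio is mean of duplicate wells from kinetic YFP trace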
ClC-1 inh: blocks the rat ClC-1 voltage-dependent chloride channel | shares compounds with ANO1 block | ratio percent, % at 10 µM | CHO ClC-1-YFP, iodide influx fluorescence quench; iodide control reads 0, buffer control 100 | 2,300 tested, under 10 active;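 active = duplicate-mean ratio percent above the mean of iodide-only control wells, which defines zero, plus 5 of their SD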;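 also: higher percent means stronger block of ClC-1 iodide influx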
An asterisk follows results filed as active; i = inactive; · = no result shown.

SMILES	TMEM16A act	CSC inhib	ANO1 block	Beta apoptosis	MC4R barr agon	MC4R antag cAMP	TMEM16A reconf	TMEM16A Ca cntr	Parental YFP cnt	ClC-1 inh
CC(C)CNC(=O)c1c(N)n(Cc2ccco2)c2nc3ccccc3nc12	i	64.7	i	-10.3	-0.1	5.3	18.0%*	i	-1.04	-7.5
COC(=O)C1=C(c2ccc(F)cc2OCc2ccccc2)C[C@@H]2CC[C@H]1N2C(=O)NCc1ccccc1Br	i	27.9	·	10.1	-0.1	18.5	·	·	·	·
O=C(Cc1ccccc1)N1CCN(Cc2ccccc2Cl)CC1	i	10.1	25*	0.2	-0.1	-0.4	i	i	-0.978	-10.0
CCN(CC)C(=O)N[C@H]1C[C@@H]2c3cccc4[nH]cc(c34)C[C@H]2N(C)C1	i	-10.9	i	-8.1	0.4	1.4	i	i	-0.997	-3.0
Cc1cccc(OP(N)(=O)Oc2cccc(C)c2C)c1C	i	-8.1	i	-1.1	1.4	4.2	·	·	·	·
Cc1ncoc1C(=O)NCC1=C(c2ccc3ccccc3c2)C[C@@H]2CC[C@H]1N2Cc1ccco1	·	·	·	·	-1.0	3.1	·	·	·	·
CN1C[C@H](CO)C[C@@H]2c3cccc4[nH]cc(c34)C[C@H]21	i	1.2	i	0.1	-0.3	5.8	·	·	·	·
COc1ccc(OC)c(CC(=O)O)c1	-4.87*	·	25*	-6.9	2.1	0.5	i	i	-1.03	6.0
